Source: PubChem BioAssay (several laboratories)
ABHD5 PLIN5 PPI: ABHD5-PLIN5 protein interaction inhibition. Q00G26+Q8WTS1. Split G. princeps luciferase complementation, luminescence, 4 h. inhibition, % at 4 µM. 360,000 compounds, 0.78% hits. AID 602281;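 active means inhibition above the mean inhibition across every tested compound plus 3 SD, cut at about 22% in these data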
Rpn11 inh: Rpn11 (human) deubiquitinase inhibition. human 26S proteasome, Ub4-pepOG fluorescence polarization; 20S core pre-blocked with epoxomicin. inhibition, % at 20 µM. AID 588493. 360,000 compounds, 0.59% hits;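 active means inhibition at 20 µM, scaled to each plate's controls, above about 33%, limit read from the data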
Rin1 Abl inh: blocks binding of human Rin1 to Abl. AID 588664. 360,000 compounds, 0.4% hits. inhibition, % at 7.35 µM. TR-FRET Rin1/Abl binding, biochemical; in the data active means inhibition above about 5%, passing the limit was not always enough
XiGFP reactiv: activators of X-chromosome reactivation in mouse fibroblasts; XiGFP mouse fibroblasts, % GFP-positive cells imaging, 3 d; cells co-treated with 5-aza-dC sensitizer; scaled so ellipticine positive control = 100%; activation, % at 7.58 µM; 360,000 compounds, 0.055% hits;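 active means mean normalized replicate activation at least 10% and every replicate at or above 10%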
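Assay system: SV40-immortalized XiGFP fibroblast cells, line 68-5-11; buffer or medium: DMEM plus 5-aza-dC sensitizer; compound: one concentration, pinned; timing: compounds 3 days, fix/stain 15 min at room temperature; benchmarks: positive control ellipticine, 6 µM final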
NadD block: NadD (S. aureus) enzyme inhibition | purified NadD enzyme, colorimetric absorbance read-out | inhibition, % at 20 µM | 360,000 compounds, 0.78% hits | AID 602399; in the data active means inhibition above about 26%
Rpn11 inh conf: confirmation of human proteasome Rpn11 inhibitors; 1,900 compounds, 29% hits; shares compounds with Rpn11 inh; AID 602318; inhibition, % at 20 µM; purified human 26S proteasome, Ub4-pepOG fluorescence polarization; proteasome pretreated with epoxomicin
MMP-2 inh: blocks human MMP-2, flagging nonselective RPN11 hits; shares compounds with Rpn11 inh; recombinant MMP-2, FRET peptide cleavage fluorescence; 1,900 compounds, 4% hits; AID 602330; inhibition, % at 20 µM;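 further: human MMP-2 activated beforehand with APMA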
Target sequence (P08253 whole entry, looked up): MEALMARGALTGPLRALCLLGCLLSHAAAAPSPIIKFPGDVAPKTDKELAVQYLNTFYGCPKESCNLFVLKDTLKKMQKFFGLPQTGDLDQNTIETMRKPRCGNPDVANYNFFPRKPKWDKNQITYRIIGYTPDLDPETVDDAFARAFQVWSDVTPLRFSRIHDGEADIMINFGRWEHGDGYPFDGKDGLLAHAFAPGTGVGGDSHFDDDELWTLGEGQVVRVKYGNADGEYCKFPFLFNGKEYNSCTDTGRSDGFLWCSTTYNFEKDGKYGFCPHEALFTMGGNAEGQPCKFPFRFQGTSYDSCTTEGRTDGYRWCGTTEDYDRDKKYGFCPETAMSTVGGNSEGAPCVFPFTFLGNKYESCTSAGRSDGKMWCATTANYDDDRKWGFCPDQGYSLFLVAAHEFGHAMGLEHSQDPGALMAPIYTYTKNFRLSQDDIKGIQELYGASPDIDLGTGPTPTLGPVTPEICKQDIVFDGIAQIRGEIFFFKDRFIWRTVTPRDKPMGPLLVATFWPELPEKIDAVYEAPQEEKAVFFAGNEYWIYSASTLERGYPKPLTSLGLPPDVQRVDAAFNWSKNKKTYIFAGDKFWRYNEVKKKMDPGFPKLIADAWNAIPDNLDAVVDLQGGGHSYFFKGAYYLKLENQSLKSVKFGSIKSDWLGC
Thrombin inh: thrombin (bovine) inhibition counter-screen. shares compounds with Rpn11 inh. bovine thrombin cleavage of Ub4-pepOG, fluorescence polarization. inhibition, % at 20 µM. 1,900 compounds, 13% hits. AID 602333;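 active means mean inhibition at least 40% at 20 µM, or signal 3 deviations below plate average, so some actives read negative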
Numbers stand for hits; - = inactive; . = no result shown; + = active, no number. Sampled rows, rich in hits. Any-hit rate of the full collection: about 1.9%. Unless noted, no stated cut-off is given here; in the data, active means inhibition above about 40%; inactive means the rest.

SMILES	ABHD5 PLIN5 PPI	Rpn11 inh	Rin1 Abl inh	XiGFP reactiv	NadD block	Rpn11 inh conf	MMP-2 inh	Thrombin inh
O=[N+]([O-])c1ccc(N/N=C\c2cccn2-c2ccccc2)nc1	-	58	-	.	-	44	-	-
O=C(Nc1ccc(Cl)cc1)Nc1ccccc1Sc1ncc([N+](=O)[O-])s1	-	44	-	-	-	-	-	-
CC(C)NC(=O)N(C)C[C@H]1Oc2cc(-c3cncnc3)ccc2S(=O)(=O)N([C@@H](C)CO)C[C@@H]1C	.	.	.	-	.	.	.	.
C[C@H](CO)N1C[C@H](C)[C@@H](CN(C)Cc2ccc(-c3ccccc3)cc2)Oc2ccc(NC(=O)Cc3cn(C)c4ccccc34)cc2CC1=O	.	.	.	-	.	.	.	.
C=CCc1cc(/C=C2/NC(=O)NC2=O)cc(OCC)c1O	-	-	-	-	-	.	.	.
C=CCn1c(SCC(=O)NCC2CCCO2)nc2scc(-c3ccc(OC)cc3)c2c1=O (stereo not drawn)	-	-	-	-	-	.	.	.
CC(C)NC(=O)NCC[C@@H]1CC[C@@H](NS(=O)(=O)c2ccccc2)[C@@H](CO)O1	.	.	.	-	.	.	.	.
COc1ccc(Cl)cc1C(=O)Nc1cccc(-c2ccc3nncn3n2)c1	-	+	-	-	-	76	-	-
O=C(Nc1ccc2c(c1)CCC2)c1ccc(Br)o1	-	96.7	-	.	-	-	-	-
C[C@H]1CN([C@@H](C)CO)C(=O)Cc2cc(NC(=O)Nc3ccccc3)ccc2O[C@H]1CN(C)C(=O)Nc1ccccc1	.	.	.	-	.	.	.	.
Cc1cc(C=C2C(=O)c3ccccc3C2=O)c(C)n1-c1ccc(C(=O)O)cc1	-	40	-	-	-	-	-	-
CCOc1cc(/C=C(\C#N)C(=O)Nc2cccc(C(=O)O)c2)ccc1OCc1ccc(Br)cc1	-	107.0	-	-	-	-	-	-
O=C(Nc1ccc(F)cc1)c1nn(-c2ccccc2)c(=O)cc1Cl	-	-	-	-	-	.	.	.
COc1ccc(C(=O)/C=C/c2ccc(N(C)C)cc2)c(OC)c1	-	.	-	-	-	.	.	.
O=C(Nc1ccc2oc(-c3ccncc3)nc2c1)c1ccc2c(c1)OCO2	-	169.0	-	-	-	-	-	-
O=C1N/C(=C/c2ccc(N3CCCC3)cc2)C(=O)N1c1ccccc1	-	41	-	-	-	-	-	-
Oc1[nH]c2ccccc2c1N=Nc1nc2ccccc2s1	-	39	-	.	-	-	-	-
CC=Cc1ccc2n(c1=O)C[C@@H]1[C@@H](CO)[C@H](C(=O)NCC(F)(F)F)[C@H]2N1C(=O)C1CCCC1 (mixture of isomers)	.	.	.	-	.	.	.	.
O=C(c1ccccc1)C1C(c2ccccc2)C1[N+](=O)[O-] (stereo not drawn)	-	-	-	-	-	.	.	.
CCOC(=O)c1c(CC(C)C)csc1/N=C/C1C(=O)CC(C)(C)CC1=O	-	48	-	-	-	-	-	-
COc1ccc(CCn2c(O)cc3nn(-c4nc5ccccc5s4)c(=O)c-3c2C)cc1	-	55	-	-	73	-	-	-
COc1ccc(C#Cc2ccc3c(c2)O[C@@H](CN(C)C(=O)Nc2cccc(OC)c2)[C@H](C)CN([C@@H](C)CO)S3(=O)=O)cc1	-	47	-	-	-	41	-	-
C/C(=N\Nc1ccc([N+](=O)[O-])cc1)c1ccc(-n2nncc2C)cc1	-	61.5	-	-	-	-	-	-
Oc1c(CN2CCOCC2)cc(-c2ccccc2)cc1CN1CCOCC1	-	-	-	.	-	.	.	.
CN1C(=O)/C(=C\C=C2/CCCN2C)N(C)C1=S	-	77	-	-	-	74	-	60
CC(C)CC#Cc1ccc([C@@H]2[C@@H](CO)N3C(=O)CN(C(=O)NC(C)C)C[C@@H]23)cc1	.	.	.	-	.	.	.	.
CC(C)C(=O)Nc1ccc(NC(=O)c2cc3ccccc3o2)cc1	-	177	-	.	-	-	-	-
NNC(=O)COc1ccc(-c2nccc(-c3ccc(F)cc3)n2)cc1	-	-	-	-	-	.	.	.
